Data set [1] deals with Mus musculus. The experiment in a line: Toxicity in CDF1 mouse assessed as change in body weight at 6.25 mg/kg, ip measured on day 5 relative to control. The note with it: in vivo. Details: dose 6.25 mg/kg, route intraperitoneal. Format: organism-based. The gist of the method: (§1)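 CDF1 mice were implanted ip with 10^5 L1210 leukemia cells on day 0. Drug in 0.9% saline was given ip once daily on days 1–9 (nine injections) in a dose-response design. Body weight was compared with untreated tumor-bearing controls. The work was done as duplicate experiments.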

In data set [2] the test system is Mus musculus. The experiment in a line: Toxicity in CDF1 mouse assessed as change in body weight at 3.12 mg/kg, ip measured on day 5 relative to control. The settings on record: in vivo. The arrangement: dose 3.12 mg/kg, route intraperitoneal. Format: organism-based. In a few lines:
as §1

Data set [3] is described as follows: Drug degradation in water solution at 25 degC after 5.5 hrs by reverse phase liquid chromatography. Format: physicochemical. The settings on record: read-out: Drug degradation. In a few lines: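 Parent held at 25 °C and sampled over time. Its disappearance was fitted to a first-order rate equation, and the fraction lost was taken at 5.5 h from that fit.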

In data set [4] the test system is L1210. The experiment in a line: Antitumor activity in mouse L1210 cells allografted in CDF1 mouse assessed as increase in life span at 6.25 mg/kg, ip administered as qd for 9 days relative to control. The settings on record: 216 h, route intraperitoneal. Format: functional. In a few lines:
(§2)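 CDF1 mice inoculated ip with 10^5 L1210 leukemia cells on day 0; compounds in 0.9% saline given ip once daily days 1–9 (nine injections) across a dose-response range. Antitumor activity = mean increase in life span over untreated controls, expressed as % ILS; duplicate experiments, with drug-related deaths and weight loss monitored.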

Data set [5] has as its system Mus musculus. The experiment in a line: Toxicity in CDF1 mouse assessed as change in body weight at 12.5 mg/kg, ip measured on day 5 relative to control. Format: organism-based. Details: dose 12.5 mg/kg, route intraperitoneal. The note with it: in vivo. The gist of the method: as §1
Data set [6] has as its system L1210. The experiment in a line: Antitumor activity in mouse L1210 cells allografted in CDF1 mouse assessed as increase in life span at 1.56 mg/kg, ip administered as qd for 9 days relative to control. Format: functional. The note with it: 216 h, route intraperitoneal. The gist of the method: as §2
Data set [7] deals with Mus musculus. Description: Toxicity in CDF1 mouse assessed as change in body weight at 1.56 mg/kg, ip measured on day 5 relative to control. Format: organism-based. The note with it: in vivo. The arrangement: dose 1.56 mg/kg, route intraperitoneal. The gist of the method:
as §1

The subject of data set [8] is L1210. Description: Antitumor activity in mouse L1210 cells allografted in CDF1 mouse assessed as increase in life span at 3.12 mg/kg, ip administered as qd for 9 days relative to control. Format: functional. The settings on record: 216 h, route intraperitoneal. In a few lines: as §2
Data set [9] relates to Mus musculus. The experiment in a line: Toxicity in CDF1 mouse assessed as change in body weight at 0.78 mg/kg, ip measured on day 5 relative to control. Format: organism-based. Details: dose 0.78 mg/kg, route intraperitoneal. The settings on record: in vivo. In a few lines: as §1
For data set [10], the system named is L1210. Description: Antitumor activity in mouse L1210 cells allografted in CDF1 mouse assessed as increase in life span at 0.78 mg/kg, ip administered as qd for 9 days relative to control. Format: functional. The note with it: 216 h, route intraperitoneal. The gist of the method:
as §2

Data set [11] concerns Mus musculus. The experiment in a line: Toxicity in CDF1 mouse assessed as change in body weight at 10 mg/kg, ip measured on day 5 relative to control. Format: organism-based. The arrangement: dose 10 mg/kg, route intraperitoneal. The settings on record: in vivo. In a few lines: as §1
Data set [12] deals with Mus musculus. Description: Toxicity in CDF1 mouse assessed as change in body weight at 40 mg/kg, ip measured on day 5 relative to control. Format: organism-based. The arrangement: dose 40 mg/kg, route intraperitoneal. The note with it: in vivo. The gist of the method: as §1
For data set [13], the system named is Mus musculus. Description: Toxicity in CDF1 mouse assessed as change in body weight at 5 mg/kg, ip measured on day 5 relative to control. Format: organism-based. The arrangement: dose 5 mg/kg, route intraperitoneal. The settings on record: in vivo. The gist of the method:
as §1

Data set [14] concerns Mus musculus. Description: Toxicity in CDF1 mouse assessed as change in body weight at 200 mg/kg, ip measured on day 5 relative to control. Format: organism-based. The arrangement: dose 200 mg/kg, route intraperitoneal. The settings on record: in vivo. The gist of the method:
as §1

Data set [15] relates to Mus musculus. Description: Toxicity in CDF1 mouse assessed as change in body weight at 100 mg/kg, ip measured on day 5 relative to control. Format: organism-based. The arrangement: dose 100 mg/kg, route intraperitoneal. The settings on record: in vivo. In a few lines:
as §1

The test system of data set [16] is Mus musculus. The experiment in a line: Toxicity in CDF1 mouse assessed as change in body weight at 25 mg/kg, ip measured on day 5 relative to control. The arrangement: dose 25 mg/kg, route intraperitoneal. Format: organism-based. The note with it: in vivo. In a few lines: as §1
A short description of data set [17]: Half life of the compound. Format: physicochemical.
The subject of data set [18] is Mus musculus. Description: Toxicity in CDF1 mouse assessed as change in body weight at 50 mg/kg, ip measured on day 5 relative to control. Format: organism-based. Details: dose 50 mg/kg, route intraperitoneal. The settings on record: in vivo. The gist of the method:
as §1

Data set [19] deals with Mus musculus. The experiment in a line: Toxicity in CDF1 mouse assessed as change in body weight at 20 mg/kg, ip measured on day 5 relative to control. Format: organism-based. The arrangement: dose 20 mg/kg, route intraperitoneal. The settings on record: in vivo. The gist of the method: as §1
In data set [20] the test system is L1210. The experiment in a line: Antitumor activity in mouse L1210 cells allografted in CDF1 mouse assessed as increase in life span at 80 mg/kg, ip administered as qd for 9 days relative to control. Format: functional. The note with it: 216 h, route intraperitoneal. The gist of the method:
as §2

The test system of data set [21] is Mus musculus. Description: Toxicity in CDF1 mouse assessed as change in body weight at 80 mg/kg, ip measured on day 5 relative to control. The note with it: in vivo. Format: organism-based. Details: dose 80 mg/kg, route intraperitoneal. In a few lines:
as §1

Data set [22] relates to L1210. Description: Antitumor activity in mouse L1210 cells allografted in CDF1 mouse assessed as increase in life span at 25 mg/kg, ip administered as qd for 9 days relative to control. Format: functional. The note with it: 216 h, route intraperitoneal. The gist of the method:
as §2

In data set [23] the test system is L1210. Description: Antitumor activity in mouse L1210 cells allografted in CDF1 mouse assessed as increase in life span at 40 mg/kg, ip administered as qd for 9 days relative to control. Format: functional. The note with it: 216 h, route intraperitoneal. In a few lines:
as §2

In data set [24] the test system is L1210. Description: Antitumor activity in mouse L1210 cells allografted in CDF1 mouse assessed as increase in life span at 20 mg/kg, ip administered as qd for 9 days relative to control. Format: functional. The note with it: 216 h, route intraperitoneal. In a few lines:
as §2

Data set [25] has as its system L1210. The experiment in a line: Antitumor activity in mouse L1210 cells allografted in CDF1 mouse assessed as increase in life span at 12.5 mg/kg, ip administered as qd for 9 days relative to control. Format: functional. The settings on record: 216 h, route intraperitoneal. In a few lines:
as §2

In data set [26] the test system is L1210. The experiment in a line: Antitumor activity in mouse L1210 cells allografted in CDF1 mouse assessed as increase in life span at 5 mg/kg, ip administered as qd for 9 days relative to control. Format: functional. The note with it: 216 h, route intraperitoneal. In a few lines: as §2
Data set [27] relates to L1210. Description: Antitumor activity in mouse L1210 cells allografted in CDF1 mouse assessed as increase in life span at 10 mg/kg, ip administered as qd for 9 days relative to control. Format: functional. The note with it: 216 h, route intraperitoneal. The gist of the method:
as §2

Data set [28] deals with L1210. The experiment in a line: Antitumor activity in mouse L1210 cells allografted in CDF1 mouse assessed as increase in life span at 50 mg/kg, ip administered as qd for 9 days relative to control. Format: functional. The note with it: 216 h, route intraperitoneal. The gist of the method: as §2
Data set [29] deals with L1210. The experiment in a line: Antitumor activity in mouse L1210 cells allografted in CDF1 mouse assessed as increase in life span at 100 mg/kg, ip administered as qd for 9 days relative to control. Format: functional. The note with it: 216 h, route intraperitoneal. The gist of the method: as §2
Data set [30] can be described thus: Drug degradation in water solution at 25 degC after 4 hrs by reverse phase liquid chromatography. The note with it: read-out: Drug degradation. Format: physicochemical. In a few lines:
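Nucleoside in water solution held at 25 °C; the loss of parent compound over time was measured by LC analysis. Degradation was read at 4 h.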

Data set [31] has as its system L1210. The experiment in a line: Antitumor activity in mouse L1210 cells allografted in CDF1 mouse assessed as increase in life span at 200 mg/kg, ip administered as qd for 9 days relative to control. Format: functional. The note with it: 216 h, route intraperitoneal. In a few lines: as §2

The text below walks through data of ChEMBL document CHEMBL3244095, “Synthesis and antitumor activity of 5-azacytosine arabinoside” (J Med Chem, 1979).

What is called ILS is how much longer treated animals lived than controls. For the molecule `Nc1ncn([C@@H]2O[C@H](CO)[C@@H](O)[C@H]2O)c(=O)n1` [AZACITIDINE], the Activity in data set [1] was -6.1 g; in data set [2] it was -5.3 g; in data set [5], “Toxic”; in data set [7], -1.3 g; in data set [9], -2 g. Moreover, the degraded at 5.5 h in [3] was 15%. The ILS at 6.25 mg/kg in [4] turned out to be 1%. Moreover, the ILS at 1.56 mg/kg in data set [6] amounted to 66%. Also, the ILS at 3.12 mg/kg in data set [8] turned out to be 33%. Besides, the ILS at 0.78 mg/kg in data set [10] was determined as 26%.

As a reminder, the half-life is the time in which the quantity being followed falls by half. A low value points to fast loss. Turning to `Nc1ccn([C@@H]2O[C@H](CO)[C@@H](O)[C@@H]2O)c(=O)n1` [CYTARABINE], the Activity in data set [1] is 0.3 g; in data set [11], -0.2 g; in data set [12], -1 g; in data set [13], 0.4 g; in data set [14], “Non-toxic”; in data set [15], “Non-toxic”. Besides, the Activity is listed as 0 g in data set [16]; 0.3 g in data set [2]; -1.8 g in data set [18]; -0.3 g in [19]; -0.4 g in data set [5]; -1.8 g in data set [21]. In data set [17], this molecule gave a half-life of 34 h. For the same molecule, in [4], the ILS at 6.25 mg/kg worked out at 34%. The ILS at 80 mg/kg in data set [20] came to 92%. Besides, the ILS at 25 mg/kg in [22] was found to be 121%. Also, in [8], the ILS at 3.12 mg/kg was found to be 28%. Also, the ILS at 40 mg/kg in [23] worked out at 123%. For the same molecule, the ILS at 20 mg/kg in [24] came to 127%. The ILS at 12.5 mg/kg in data set [25] came out at 91%. Moreover, in [26], the ILS at 5 mg/kg was found to be 47%. Further, in data set [27], the ILS at 10 mg/kg came to 84%.

As for `Nc1ncn([C@@H]2O[C@H](CO)[C@@H](O)[C@@H]2O)c(=O)n1` [FAZARABINE], the ILS at 50 mg/kg in data set [28] was determined as 92%. The Activity in data set [1] was -2.5 g; in data set [14] it was -2.8 g; in data set [15] it was -4 g; in data set [16], -4 g; in data set [2], -3.3 g; in data set [18], -3.3 g. Further, the Activity in data set [5] was -3.7 g; in data set [7], -1.3 g; in data set [9] it was -1.2 g. Besides, the ILS at 100 mg/kg in data set [29] was determined as 80%. Further, in data set [4], the ILS at 6.25 mg/kg is 41%. Further, in [22], the ILS at 25 mg/kg was found to be 58%. Besides, the ILS at 1.56 mg/kg in data set [6] was 66%. For the same molecule, the ILS at 3.12 mg/kg in data set [8] is 28%. In addition, the degraded at 4 h in data set [30] was determined as 15%. In data set [31], the ILS at 200 mg/kg turned out to be 19%. Besides, in data set [25], the ILS at 12.5 mg/kg came to 58%. In addition, the ILS at 0.78 mg/kg in data set [10] worked out at 39%.
